Screening data: PubChem, several laboratories
A selection: hits, their analogues and other compounds. The true share with any hit is near 4.3%.
Hep lipid drop = inhibitors of hepatocyte lipid droplet formation, primary screen, imaging, high-throughput imaging, BODIPY stain | AML12 mouse hepatocytes, oleate lipid droplets | inhibition, % at 6.5 µM | 240,000 tested, 0.4% active;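 active = lipid droplet intensity inhibited by at least 50%, with more than 500 cells counted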
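Material – AML12 mouse liver cells · Also added – oleate loading, 100 µM · Compound dosing – 6.5 µM single-point dosing · Times – overnight treatment with compound plus oleate · Measured by – fluorescence imaging, 20x objective, two fields per well · Read-out – percent inhibition of filter-corrected integrated lipid droplet intensity per well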
CR mimetic SO = reduction of superoxide in aged yeast, primary screen, HTS; S. cerevisiae aged cells, superoxide DHE fluorescence; stronger effect = lower value; superoxide response (% of plate mean), % at 10 µM; 330,000 tested, 0.18% active; AID 2690, 2010;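 active = superoxide response under a set limit, about three screen SD below normal, cut at about 65% in these data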;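 also: yeast aged for seven days with compound at 30 °C before DHE staining; 100% = average MFI of all compound-treated wells on the plate with controls excluded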
SR-BI uptake up = activators of SR-BI mediated DiI-HDL uptake, primary screen, ldlA[mSR-BI] CHO cells, DiI fluorescence | 3 h; 100 = double the neutral-control signal | activation, % at 12.5 µM | 320,000 tested, 0.096% active | AID 504775, 2011;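 active = mean replicate activation of at least 60% and every replicate at or above 60%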;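 also: 0% = median plate neutral-control signal and 100% = twice that signal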
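Test system: SR-BI-overexpressing, LDLR-lacking CHO cells; Also added: labelled HDL, 10 µg/mL; Measured by: bottom-read cell fluorescence after medium removal, ex 550/em 595 nm; Timing: 3 h uptake period with compound, 37 °C; Buffer or medium: F12, 0.5% BSA, 25 mM HEPES; Doses: single compound concentration, delivered by pin transfer.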
AHR activator = AHR activators, primary screen, cell-based, luminescence, luciferase reporter, human; Aryl hydrocarbon receptor (Homo sapiens), P35869; AHR-responsive luciferase reporter cells; activation, % at 5 µM; 320,000 tested, 2.5% active; AID 2796, 2010; in the data active = activation above about 47%;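 also: 0% = vehicle wells and 100% = reference agonist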
Target sequence (P35869 whole entry, looked up): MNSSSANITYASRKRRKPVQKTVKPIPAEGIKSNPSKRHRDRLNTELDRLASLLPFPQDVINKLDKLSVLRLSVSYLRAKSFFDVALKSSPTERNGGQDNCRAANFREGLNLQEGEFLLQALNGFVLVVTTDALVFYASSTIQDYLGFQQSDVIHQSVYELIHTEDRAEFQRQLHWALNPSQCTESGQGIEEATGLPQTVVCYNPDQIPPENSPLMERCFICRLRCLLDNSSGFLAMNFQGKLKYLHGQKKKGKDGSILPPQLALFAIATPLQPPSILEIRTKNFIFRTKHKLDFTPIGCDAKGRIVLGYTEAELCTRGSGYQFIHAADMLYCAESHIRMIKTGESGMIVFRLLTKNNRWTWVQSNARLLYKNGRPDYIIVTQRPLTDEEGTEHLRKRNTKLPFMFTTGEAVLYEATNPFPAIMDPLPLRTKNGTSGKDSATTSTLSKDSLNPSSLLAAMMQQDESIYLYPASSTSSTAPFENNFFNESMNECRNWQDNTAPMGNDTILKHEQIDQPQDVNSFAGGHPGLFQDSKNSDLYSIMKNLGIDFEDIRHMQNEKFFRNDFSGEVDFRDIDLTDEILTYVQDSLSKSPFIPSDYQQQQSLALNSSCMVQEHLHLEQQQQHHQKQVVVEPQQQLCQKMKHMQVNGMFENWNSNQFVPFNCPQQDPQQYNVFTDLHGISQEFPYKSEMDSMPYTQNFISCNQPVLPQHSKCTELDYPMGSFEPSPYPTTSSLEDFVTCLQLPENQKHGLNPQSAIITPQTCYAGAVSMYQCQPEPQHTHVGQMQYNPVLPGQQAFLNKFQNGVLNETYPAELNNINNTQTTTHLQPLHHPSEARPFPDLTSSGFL
SR-BI HDL uptake = inhibitors of SR-BI mediated HDL lipid uptake, primary screen, ldlA[mSR-BI] cells, fluorescence, single point | Scavenger receptor class B member 1 (Mus musculus), Q61009 | ldlA[mSR-BI] CHO cells, DiI-HDL uptake fluorescence, 3 h | inhibition, % at 12.5 µM | 320,000 tested, 0.96% active | AID 488896, 2010;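 active = mean replicate inhibition of at least 70% and a set share of replicates each scoring 70 or more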;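 also: 0% = median of neutral control wells and 100% = median of positive control wells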
SMARCA2 activ = SMARCA2 (BRM) function activators, primary screen, cell-based, luminescence, high throughput; MG213 cells, MMTV-luciferase reporter, dexamethasone, overnight; activation, % at 9.1 µM; 370,000 tested, 1% active; AID 652017, 2013; in the data active = activation above about 7.8%;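 also: 0% = vehicle wells and 100% = reference activator wells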
SMARCA2 act conf = SMARCA2 (BRM) function activators, confirmation, cell-based, luminescence, triplicate; AID 652260, 2013; MG213 cells, MMTV-luciferase with dexamethasone, overnight; MG213 cells expressing E1A, Rb sequestered; DMSO wells 0%, reference activator 100%; shares compounds with SMARCA2 activ; activation, % at 9.1 µM; 3,500 tested, 30% active;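 active = activation above its plate's cutoff, the mean activation of tested wells plus 3 SD, cut at about 7.9% in these data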
VP16 Luc act = GAL4-VP16 luciferase reporter activation, counter-screen for SMARCA2 (BRM) activator project, cell-based, pG5luc, luminescence, high throughput; shares compounds with SMARCA2 activ; HEK293 GAL4-VP16 pG5luc reporter; scaled: DMSO wells 0%, SAHA wells 100%; activation, % at 9.1 µM; 3,500 tested, 41% active; AID 686939, 2013;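 active = activation above the solvent-only control well mean plus 3 SD, averaged across control plates, cut at about 5.2% in these data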
* = called active by the depositor; i = inactive; / = no result shown.

SMILES | Hep lipid drop | CR mimetic SO | SR-BI uptake up | AHR activator | SR-BI HDL uptake | SMARCA2 activ | SMARCA2 act conf | VP16 Luc act
COC(=O)C1=C(C)N(Cc2cccc(C(F)(F)F)c2)C(=NCc2cc(OC)c(OC)c(OC)c2)NC1c1cccc(C(F)(F)F)c1 (stereo unspecified) | / | / | / | / | / | -2.0 | / | /
C/C(NC(=O)c1ccccc1)=C1/C(=O)CC2C1C2(C)C (stereo unspecified) | / | 99.0 | / | 20.7 | / | 8.0* | 18.8* | 5.0
Cc1cccc(CNC(=O)c2cc(S(=O)(=O)N3CCOCC3)cn2C)c1 | -2.0 | 91.5 | -8.2 | 3.3 | 8.2 | 13.6* | 2.0 | 0.7
NC(=O)c1ncn([C@@H]2O[C@H](C(=O)N[C@H](Cc3ccccc3)C(=O)O)[C@@H](O)[C@H]2O)n1 | / | / | / | / | / | -2.5 | / | /
CCCN(Cc1ccccc1)C(=S)Nc1cccc(C)c1C | 6.5 | 106.3 | 14.8 | 0.5 | -14.8 | 1.1 | / | /
O=S1(=O)c2c(cccc2N2CCC[C@H]2CO)OCCCN1C1CC1 | / | / | / | / | / | -1.7 | / | /
Cc1ccc(S(=O)(=O)N2CCC(C(=O)N3CCCCCCC3)CC2)cc1C | / | / | / | / | / | -6.8 | / | /
O=C(CCNC(=O)c1ccccc1)NCc1ccccc1F | / | 108.7 | 6.4 | 2.1 | -6.4 | 9.4* | 6.7 | 4.2
CN1c2ccsc2/C(=N/Nc2ccc(F)cc2)CS1(=O)=O | 9.5 | 99.3 | -52.0 | 65.2* | 52.0 | 9.4* | 8.1* | 6.5*
Nc1cccc(O)c1 | / | 73.2 | 5.5 | -0.5 | -5.5 | 9.7* | 4.7 | 0.7
Cc1cccc(NC(=O)/C(C#N)=C/c2ccccc2O)n1 | 3.5 | / | 7.7 | / | -7.7 | 11.9* | 5.3 | 6.7*
COc1cc(/C=N/N=C2/NC(=O)C(Cc3ccccc3)S2)ccc1O (stereo unspecified) | -16.4 | 113.8 | -11.6 | 14.4 | 11.6 | 9.0* | 6.4 | 5.3*
CCOC(=O)Cc1csc(NC(=O)c2cccc(OC)c2)n1 | -2.4 | 103.8 | -11.5 | 14.5 | 11.5 | 1.5 | / | /
COc1ccccc1CNC(=O)c1ccccc1NC(=O)C1=C(C)OCCS1 | -22.7 | 96.6 | -14.6 | 13.7 | 14.6 | 8.1* | 2.3 | 1.0
Cc1ccc(C(=O)N(C)[C@H]2C[C@H]3c4[nH]c5c(-c6ccc7c(c6)OCO7)cccc5c4CCN3C[C@H]2[C@H](C)O)cc1 | / | / | / | / | / | 2.0 | / | /
Cc1nc2ccc([N+](=O)[O-])cc2nc1C | -4.8 | 97.2 | 4.6 | -4.1 | -4.6 | -2.4 | / | /
C=CCNc1cccc2c1S(=O)(=O)N[C@@H](CC(C)C)CO2 | / | / | / | / | / | 1.2 | / | /
Cc1cc(C)nc(N2CCC(C(=O)N(C)CCc3ccccc3)CC2)n1 | / | / | / | / | / | -2.9 | / | /
O=C(NCCc1ccccc1)c1ccc(Cl)c([N+](=O)[O-])c1 | / | 104.5 | 22.4 | 2.0 | -22.4 | 9.9* | 0.9 | 8.6*
CCc1nc2ccc(C(=O)Nc3ccc(NC(C)=O)cc3)cn2c1N(CCC(C)C)CCN(C)C | / | / | / | / | / | 8.4* | 1.2 | 0.2
CCCCOCC1CN(CCCC)S(=O)(=O)c2c(NCc3cc(OC)c(OC)c(OC)c3)cccc2O1 (stereo unspecified) | / | / | / | / | / | -2.6 | / | /
CC(C)CNS(=O)(=O)CC1NCc2cc3c(cc21)OCO3 (stereo unspecified) | / | / | / | / | / | -2.9 | / | /
O=S1(=O)c2ccc(Br)cc2OC2CCCN1C2 (stereo unspecified) | / | / | / | / | / | -0.1 | / | /
CC1=Nc2cc([N+](=O)[O-])ccc2NC(C)(C)C1 | -1.3 | 95.0 | / | 2.9 | / | 10.8* | 6.2 | 2.1
O=C(Nc1nc2ncccn2c1-c1ccc(F)cc1)c1ccccc1 | / | / | / | / | / | -2.7 | / | /
SMILES | Hep lipid drop | CR mimetic SO | SR-BI uptake up | AHR activator | SR-BI HDL uptake | SMARCA2 activ | SMARCA2 act conf | VP16 Luc act
CSc1ccc(/C=N/NC(=O)c2cc(O)cc(O)c2)cc1 | -12.8 | 91.4 | 8.9 | 9.4 | -8.9 | 9.3* | 9.4* | 5.4*
O=C(Nc1c(-c2ccccc2)nc2ncccn12)C1CC1 | / | / | / | / | / | -0.7 | / | /
COc1ccc(C2=Nn3c(nnc3-c3cccnc3)SC2)cc1 | -1.5 | / | -26.9 | / | 26.9 | 9.7* | 3.9 | 2.2
CC(=O)Nc1cccc(/C(C)=N/NC(=O)c2ccc(O)cc2)c1 | 12.9 | 113.8 | -30.8 | 5.0 | 30.8 | 8.1* | 2.6 | 1.5
COc1ccc(NC(=O)c2cc3ccccn3n2)cc1 | / | 90.0 | 0.1 | 0.4 | -0.1 | 10.3* | 4.3 | 11.6*
Cc1ccsc1/C=N/Nc1nc2ccccc2[nH]1 | -7.5 | / | -4.6 | / | 4.6 | 11.5* | 13.4* | 15.0*
CCOc1ccc(CCNC(=O)c2cc3ccsc3n2C)cc1OCC | / | / | / | / | / | -1.4 | / | /
c1ccc2[nH]c(-c3ccncc3)nc2c1 | -4.6 | 96.6 | 20.0 | 26.4 | -20.0 | 9.5* | 1.2 | 2.5
O=C(NCCn1cc(SCc2ccc(F)cc2)c2ccccc21)c1c(F)cccc1F | -120.2 | 119.6 | -56.2 | 13.4 | 56.2 | -6.0 | / | /
COCCCNC(=O)C[C@H]1C[C@@]2(C(=O)OC)C(=C[C@H](C3CCCC3)O[C@@H]2C)N(Cc2ccco2)C1=O | / | / | / | / | / | -1.0 | / | /
COc1ccc(OC)c(-c2nnc3n2N=C(c2ccc(OC)c(OC)c2)CS3)c1 | / | 103.1 | 19.5 | 41.2 | -19.5 | 11.6* | 33.5* | 16.6*
O=C(COC(=O)CNS(=O)(=O)c1ccc2ccccc2c1)Nc1ccc2c(c1)OCO2 | 2.6 | 87.2 | -3.8 | 1.8 | 3.8 | -3.2 | / | /
O=C(NCc1ccc2c(c1)CCO2)Nc1ccccc1 | -6.9 | 96.7 | 3.7 | 0.1 | -3.7 | 8.7* | 7.3 | 5.2*
Oc1ccc(C=Nc2ccc(N3CCOCC3)cc2)c(O)c1 | -0.1 | 97.5 | 3.4 | 14.2 | -3.4 | -3.0 | / | /
COc1ccc2cc(C(=O)NCc3ccccc3)c(=O)oc2c1 | 0.2 | 97.7 | 17.1 | 2.9 | -17.1 | -1.9 | / | /
CC(=O)N1CCc2cc(S(=O)(=O)NCCC(=O)NCc3ccccc3)ccc21 | / | / | / | / | / | -3.6 | / | /
O=C(COC(=O)CNS(=O)(=O)c1cccc(Br)c1)NC(=O)Nc1ccc2c(c1)OCCO2 | 3.5 | 103.2 | 18.2 | 0.7 | -18.2 | 11.0* | 7.5 | 1.4
CCN(CC)CCn1c(=N)n(CC(O)COc2cccc(C)c2)c2ccccc21 (stereo unspecified) | 3.4 | 110.2 | 7.0 | 0.3 | -7.0 | 8.3* | 5.5 | 0.9
